Measurements reported in ChEMBL document CHEMBL1147923, “Synthesis, docking studies and anti-inflammatory activity of 4,5,6,7-tetrahydro-2H-indazole derivatives” (Bioorg Med Chem, 2007).
Calls of active or inactive are those of the source.

Legend:
[1] = tested on: Rattus norvegicus; experiment: Toxicity in arthritic Wistar rat assessed as gastric ulcerogenic response at 100 mg/kg, po; type: organism-based, Stomach; set-up: dose 100 mg/kg, route oral; details: in vivo
Procedure, shortened: (§1)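 Arthritis induced as for adjuvant model. Two days later rats fasted overnight, then dosed orally (10 ml/kg) or with vehicle; indomethacin 10 mg/kg po as positive control. Rats killed 4 h later, stomachs opened along greater curvature. Ulcer index taken as summed lesion length (mm) in gastric mucosa.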

[2] = tested on: Rattus norvegicus; experiment: Antiinflammatory activity in Wistar rat assessed as reduction of carrageenan-induced paw oedema; type: functional, organism-based
Procedure, shortened: (§2)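 Overnight-fasted rats dosed orally (10, 50, 100 mg/kg/10 ml) or with vehicle before carrageenan injection into the footpad. Equal volume of saline injected into left hindpaw. Rats killed 4 h later and hind paws cut and weighed. Oedema taken as right minus left paw weight; means ± SEM versus vehicle.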

[3] = tested on: Rattus norvegicus; experiment: Antiinflammatory activity against Freund's adjuvant-induced arthritis in Wistar rat assessed as reduction in paw width at 50 mg/kg, po; type: functional, organism-based; set-up: dose 50 mg/kg
Procedure, shortened: (§3)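 Arthritis induced by Freund's adjuvant injected into right paw; after 3 days paw height, paw width and joint width re-measured (day 0) and rats randomised. Dosed once daily for 3 further days (days 1–3), orally at 10 ml/kg or ip at 2 ml/kg, in vehicle 10% DMSO/10% Tween 80/80% water. Measurements taken at baseline, day 0 and days 1–4, compared with vehicle group.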

[4] = tested on: Rattus norvegicus; experiment: Antiinflammatory activity against Freund's adjuvant-induced arthritis in Wistar rat assessed as reduction in joint width at 10 mg/kg, po; type: functional, organism-based; set-up: dose 10 mg/kg; procedure, shortened: as §3
[5] = tested on: Rattus norvegicus; experiment: Antiinflammatory activity against Freund's adjuvant-induced arthritis in Wistar rat assessed as reduction in paw height at 50 mg/kg, po; type: functional, organism-based; set-up: dose 50 mg/kg; procedure, shortened: as §3
[6] = tested on: Rattus norvegicus; experiment: Antiinflammatory activity against Freund's adjuvant-induced arthritis in Wistar rat assessed as reduction in paw height at 100 mg/kg, po; type: functional, organism-based; set-up: dose 100 mg/kg; procedure, shortened: as §3
[7] = tested on: Rattus norvegicus; experiment: Antiinflammatory activity against Freund's adjuvant-induced arthritis in Wistar rat assessed as reduction in joint size at 100 mg/kg, ip; type: functional, organism-based; set-up: dose 100 mg/kg; procedure, shortened: as §3
[8] = tested on: Rattus norvegicus; experiment: Antiinflammatory activity against Freund's adjuvant-induced arthritis in Wistar rat assessed as reduction in paw width at 10 mg/kg, po; type: functional, organism-based; set-up: dose 10 mg/kg; procedure, shortened: as §3
[9] = tested on: Rattus norvegicus; experiment: Antiinflammatory activity against Freund's adjuvant-induced arthritis in Wistar rat assessed as reduction in paw height at 100 mg/kg, ip; type: functional, organism-based; set-up: dose 100 mg/kg; procedure, shortened: as §3
[10] = tested on: Rattus norvegicus; experiment: Antiinflammatory activity against Freund's adjuvant-induced arthritis in Wistar rat assessed as reduction in paw width at 100 mg/kg, ip; type: functional, organism-based; set-up: dose 100 mg/kg; procedure, shortened: as §3
[11] = tested on: Rattus norvegicus; experiment: Antinociceptive activity in Wistar rat assessed as increase in latency time at 50 mg/kg, ip; type: functional, organism-based; set-up: dose 50 mg/kg
Procedure, shortened: (§4)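 Freund's adjuvant-arthritic rats given ip dosing (10 ml/kg) or vehicle once daily for 4 days. Hot-plate test the day after the last injection at 55 ± 0.5 °C, set for 15–18 s control latency. Latency to hind-paw licking or jump recorded, 60 s cut-off. Each rat tested twice, 30 min apart. Normal rats included as controls.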

[12] = tested on: Rattus norvegicus; experiment: Antiinflammatory activity against Freund's adjuvant-induced arthritis in Wistar rat assessed as reduction in joint size at 100 mg/kg, po; type: functional, organism-based; set-up: dose 100 mg/kg; procedure, shortened: as §3
[13] = tested on: Rattus norvegicus; experiment: Antiinflammatory activity against Freund's adjuvant-induced arthritis in Wistar rat assessed as reduction in paw width at 100 mg/kg, po; type: functional, organism-based; set-up: dose 100 mg/kg; procedure, shortened: as §3
[14] = tested on: Rattus norvegicus; experiment: Antiinflammatory activity against Freund's adjuvant-induced arthritis in Wistar rat assessed as reduction in paw height at 10 mg/kg, po; type: functional, organism-based; set-up: dose 10 mg/kg; procedure, shortened: as §3
[15] = tested on: Rattus norvegicus; experiment: Antiinflammatory activity against Freund's adjuvant-induced arthritis in Wistar rat assessed as reduction in joint width at 50 mg/kg, po; type: functional, organism-based; set-up: dose 50 mg/kg; procedure, shortened: as §3
[16] = tested on: Rattus norvegicus; experiment: Antinociceptive activity in Wistar rat assessed as increase in latency time at 100 mg/kg, ip; type: functional, organism-based; set-up: dose 100 mg/kg; procedure, shortened: as §4
[17] = tested on: Rattus norvegicus; experiment: Toxicity in arthritic Wistar rat assessed as gastric ulcerogenic response at 10 mg/kg, po; type: organism-based, Stomach; set-up: dose 10 mg/kg, route oral; details: in vivo; procedure, shortened: as §1
[18] = tested on: Rattus norvegicus; experiment: Antiinflammatory activity against carrageenan-induced Wistar rat paw oedema at 10 mg/kg, po; type: functional, organism-based; set-up: dose 10 mg/kg; procedure, shortened: as §2
[19] = tested on: Rattus norvegicus; experiment: Antiinflammatory activity against carrageenan-induced Wistar rat paw oedema at 100 mg/kg, po; type: functional, organism-based; set-up: dose 100 mg/kg; procedure, shortened: as §2
[20] = tested on: Rattus norvegicus; experiment: Antiinflammatory activity against carrageenan-induced Wistar rat paw oedema at 50 mg/kg, po; type: functional, organism-based; set-up: dose 50 mg/kg; procedure, shortened: as §2

Compound	Activity [1]	Activity [2]	Activity [3]	Activity [4]	Activity [5]	Activity [6]	Activity [7]	Activity [8]	Activity [9]	Activity [10]	Activity [11]	Activity [12]	Activity [13]	Activity [14]	Activity [15]	Activity [16]	Activity [17]	Activity [18]	Activity [19]	Activity [20]
FC(F)(F)c1ccc(-n2nc3c(c2-c2ccccc2)CCCC3)cc1	Non-toxic	Dose-dependent effect	inactive	inactive	inactive	inactive	Active	inactive	Active	Active	Active	inactive	inactive	inactive	inactive	Active				
COc1ccc2c(c1)c(CC(=O)O)c(C)n2C(=O)c1ccc(Cl)cc1 [INDOMETHACIN]																	Toxic			
FC(F)(F)c1ccnc(-n2nc3c(c2-c2ccccc2)CCCC3)n1	Non-toxic					Active	inactive		Active	Active		inactive	inactive					inactive	inactive	inactive
